# Assay results: ChEMBL document CHEMBL1921792, “Synthesis and anticonvulsant activity of trans- and cis-2-(2,6-dimethylphenoxy)-N-(2- or 4-hydroxycyclohexyl)acetamides and their amine analogs” (Bioorg Med Chem, 2011)
# The source made the active and inactive calls.
# Legend:
# Rattus norvegicus [1] = assay: Anticonvulsant activity in rat assessed as protection against maximal electric shock-induced seizures at 30 mg/kg, ip after 1 hr; assay type: functional, organism-based; design: dose 30 mg/kg
# Procedure, shortened: (§1)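 Time-to-peak-effect assay: MES protection read at 0.25–4 h after dosing. Mice ip (60–130 mg/kg), rats po (15 or 30 mg/kg) or ip (30 mg/kg). Groups of 4–8; result is protected/tested.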
# [2] = Neurotoxicity in ip dosed mouse assessed as inability to maintain equilibrium on rotarod by rotarod test; assay type: toxicity, organism-based; conditions: in vivo
# Procedure, shortened: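 Mice dosed ip with a suspension in 0.5% methylcellulose, then placed on a 1 inch knurled plastic rod rotating at 6 rpm. Toxicity = failure to keep equilibrium for at least 1 min in each of three trials.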
# Rattus norvegicus [3] = species: Rattus norvegicus; assay: Protective index, ratio of TD50 for neurotoxicity in rat to ED50 for inhibition of maximal electroshock-induced seizures in rat; assay type: functional
# Rattus norvegicus [4] = assay: Neurotoxicity in rat assessed as neurological deficit at 30 mg/kg, ip after 4 hrs; assay type: toxicity, organism-based; design: dose 30 mg/kg, route intraperitoneal; conditions: in vivo
# Procedure, shortened: (§2)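 Rats given the compound, suspended in 0.5% methylcellulose, by the stated route and dose. Neurological deficit was recorded at the listed times as ataxia and loss of placing response and muscle tone. Reported as number of rats showing toxicity/number tested.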
# Rattus norvegicus [5] = assay: Neurotoxicity in rat assessed as neurological deficit at 30 mg/kg, po after 0.25 hrs […]; assay type: toxicity, organism-based; design: dose 30 mg/kg, route oral; conditions: in vivo; procedure, shortened: as §2
# Mus musculus [6] = assay: Anticonvulsant activity against […] in mouse assessed as increase in tonic threshold at 8 mg/kg, ip by threshold tonic extension test; assay type: functional, organism-based; design: dose 8 mg/kg
# Procedure, shortened: (§3)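 Threshold tonic extension test in mice. The compound was given ip, then pentylenetetrazol was infused until the first twitch and the first clonus. PTZ dose was calculated from the infusion speed. Mean of 8 animals ± S.E.M.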
# Rattus norvegicus [7] = assay: Anticonvulsant activity in po dosed rat assessed as protection against maximal electric shock-induced seizures; assay type: functional
# Mus musculus [8] = assay: Neurotoxicity in mouse assessed as inability to maintain equilibrium on rotarod at 10 mg/kg, ip after 0.5 hrs by rotarod test; assay type: toxicity, organism-based; design: dose 10 mg/kg, route intraperitoneal; conditions: in vivo
# Mus musculus [9] = assay: Anticonvulsant activity in mouse assessed as protection against maximal electric shock-induced seizures at 3 mg/kg, ip after 0.5 hrs; assay type: functional, organism-based; design: dose 3 mg/kg
# Mus musculus [10] = assay: Anticonvulsant activity against subcutaneous pentylenetetrazole-induced seizures in mouse at 30 mg/kg, ip after 0.5 hrs; assay type: functional, organism-based; design: dose 30 mg/kg
# Procedure, shortened: (§4)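 Phase I screen in mice. Compound given ip as a suspension in 0.5% methylcellulose, read at 30 min and 4 h. Pentylenetetrazole 85 mg/kg in 0.9% NaCl was injected sc into the posterior midline and animals watched ≥30 min. Protection meant no clonic spasm lasting ≥5 s. Groups of 1–8 animals; result is protected/tested.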
# Rattus norvegicus [11] = assay: Neurotoxicity in rat assessed as neurological deficit at 30 mg/kg, po after 0.5 hrs […]; assay type: toxicity, organism-based; design: dose 30 mg/kg, route oral; conditions: in vivo; procedure, shortened: as §2
# Rattus norvegicus [12] = assay: Neurotoxicity in rat assessed as neurological deficit at 30 mg/kg, ip after 2 hrs; assay type: toxicity, organism-based; design: dose 30 mg/kg, route intraperitoneal; conditions: in vivo; procedure, shortened: as §2
# Mus musculus [13] = assay: Anticonvulsant activity against […] in mouse assessed as increase in tonic threshold at 28 mg/kg, ip by threshold tonic extension test; assay type: functional, organism-based; design: dose 28 mg/kg; procedure, shortened: as §3
# Rattus norvegicus [14] = assay: Neurotoxicity in rat assessed as neurological deficit at 30 mg/kg, po after 2 hrs […]; assay type: toxicity, organism-based; design: dose 30 mg/kg, route oral; conditions: in vivo; procedure, shortened: as §2
# Mus musculus [15] = assay: Anticonvulsant activity in mouse assessed as protection against maximal electric shock-induced seizures at 30 mg/kg, ip after 0.5 hrs; assay type: functional, organism-based; design: dose 30 mg/kg
# Procedure, shortened: (§5)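 Phase I maximal electroshock screen in mice. Compound given ip as a suspension in 0.5% methylcellulose at 30, 100 or 300 mg/kg, tested at 30 min and 4 h. Small groups (1–8); result is number protected/number tested.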
# Rattus norvegicus [16] = assay: Anticonvulsant activity in rat assessed as protection against maximal electric shock-induced seizures at 30 mg/kg, ip after 0.25 hrs; assay type: functional, organism-based; design: dose 30 mg/kg; procedure, shortened: as §1
# Mus musculus [17] = assay: Anticonvulsant activity in mouse assessed as protection against maximal electric shock-induced seizures at 30 mg/kg, ip after 4 hrs; assay type: functional, organism-based; design: dose 30 mg/kg; procedure, shortened: as §5
# Mus musculus [18] = assay: Anticonvulsant activity in ip dosed mouse assessed as protection against maximal electric shock-induced seizures; assay type: functional; conditions: Mus musculus, ip; read-out: ED50
# Mus musculus [19] = assay: Anticonvulsant activity against subcutaneous pentylenetetrazole-induced seizures in mouse at 100 mg/kg, ip after 0.5 hrs; assay type: functional, organism-based; design: dose 100 mg/kg; procedure, shortened: as §4
# Mus musculus [20] = assay: Neurotoxicity in mouse assessed as inability to maintain equilibrium on rotarod at 30 mg/kg, ip after 0.5 hrs by rotarod test; assay type: toxicity, organism-based; design: dose 30 mg/kg, route intraperitoneal; conditions: in vivo
# Procedure, shortened: (§6)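 Drug given ip to mice as a suspension in 0.5% methylcellulose. At the stated time after dosing, each mouse was placed on a 1 inch knurled rod turning at 6 rpm. Neurotoxicity = inability to stay balanced at least 1 min in each of three trials. Scored as animals toxic/animals tested in small groups.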
# [21] = Neurotoxicity in po dosed rat assessed as neurological deficit […]; assay type: toxicity, organism-based; conditions: in vivo
# Procedure, shortened: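 Rats dosed orally with a suspension in 0.5% methylcellulose. Neurological deficit judged by ataxia and loss of placing response and muscle tone.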
# Mus musculus [22] = species: Mus musculus; assay: Protective index, ratio of TD50 for neurotoxicity in mouse to ED50 for inhibition of maximal electroshock-induced seizures in mouse; assay type: functional
# Rattus norvegicus [23] = assay: Anticonvulsant activity in ip dosed rat assessed as time to show peak effect of protection against maximal electric shock-induced seizures; assay type: functional; procedure, shortened: as §1
# Rattus norvegicus [24] = assay: Anticonvulsant activity in rat assessed as protection against maximal electric shock-induced seizures at 30 mg/kg, ip after 0.5 hrs; assay type: functional, organism-based; design: dose 30 mg/kg; procedure, shortened: as §1
# Mus musculus [25] = assay: Neurotoxicity in mouse assessed as inability to maintain equilibrium on rotarod at 300 mg/kg, ip after 0.5 hrs by rotarod test; assay type: toxicity, organism-based; design: dose 300 mg/kg, route intraperitoneal; conditions: in vivo; procedure, shortened: as §6
# Rattus norvegicus [26] = assay: Anticonvulsant activity in rat assessed as protection against maximal electric shock-induced seizures at 30 mg/kg, ip after 4 hrs; assay type: functional, organism-based; design: dose 30 mg/kg; procedure, shortened: as §1
# Mus musculus [27] = assay: Neurotoxicity in mouse assessed as inability to maintain equilibrium on rotarod at 100 mg/kg, ip after 0.5 hrs by rotarod test; assay type: toxicity, organism-based; design: dose 100 mg/kg, route intraperitoneal; conditions: in vivo; procedure, shortened: as §6
# Rattus norvegicus [28] = assay: Anticonvulsant activity in rat assessed as protection against maximal electric shock-induced seizures at 30 mg/kg, ip after 2 hrs; assay type: functional, organism-based; design: dose 30 mg/kg; procedure, shortened: as §1
# Rattus norvegicus [29] = assay: Anticonvulsant activity in rat assessed as protection against maximal electric shock-induced seizures at 30 mg/kg, po after 4 hrs; assay type: functional, organism-based; design: dose 30 mg/kg
# Procedure, shortened: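 MES test in rats dosed orally at 30 mg/kg as a suspension in 0.5% methylcellulose, read at 0.25–4 h. Four rats per time point; result is protected/tested.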
# Mus musculus [30] = assay: Neurotoxicity in mouse assessed as inability to maintain equilibrium on rotarod at 3 mg/kg, ip after 0.5 hrs by rotarod test; assay type: toxicity, organism-based; design: dose 3 mg/kg, route intraperitoneal; conditions: in vivo
# Rattus norvegicus [31] = assay: Neurotoxicity in rat assessed as neurological deficit at 30 mg/kg, po after 4 hrs by rotarod test; assay type: toxicity, organism-based; design: dose 30 mg/kg, route oral; conditions: in vivo; procedure, shortened: as §2
# Mus musculus [32] = assay: Neurotoxicity in mouse assessed as inability to maintain equilibrium on rotarod at 30 mg/kg, ip after 4 hrs by rotarod test; assay type: toxicity, organism-based; design: dose 30 mg/kg, route intraperitoneal; conditions: in vivo; procedure, shortened: as §6
# Rattus norvegicus [33] = assay: Neurotoxicity in rat assessed as neurological deficit at 30 mg/kg, po after 1 hr […]; assay type: toxicity, organism-based; design: dose 30 mg/kg, route oral; conditions: in vivo; procedure, shortened: as §2
# Rattus norvegicus [34] = assay: Neurotoxicity in rat assessed as neurological deficit at 30 mg/kg, ip after 1 hr; assay type: toxicity, organism-based; design: dose 30 mg/kg, route intraperitoneal; conditions: in vivo; procedure, shortened: as §2
# Mus musculus [35] = assay: Anticonvulsant activity against subcutaneous pentylenetetrazole-induced seizures in mouse at 30 mg/kg, ip after 4 hrs; assay type: functional, organism-based; design: dose 30 mg/kg; procedure, shortened: as §4
compound,measurement,setting,value
Cc1cccc(C)c1OCCNC1CCCCC1O (racemic),Activity,Rattus norvegicus [1],Active
same,TD50,[2],28.4 mg/kg
same,Ratio TD50/ED50,Rattus norvegicus [3],>19.06
same,Activity,Rattus norvegicus [4],Non-toxic
same,Activity,Rattus norvegicus [5],Non-toxic
same,Activity,Mus musculus [6],inactive
same,ED50,Rattus norvegicus [7],26.2 mg/kg
same,Activity,Mus musculus [8],Non-toxic
same,Activity,Mus musculus [9],inactive
same,Activity,Mus musculus [10],inactive
same,Activity,Rattus norvegicus [11],Non-toxic
same,Activity,Rattus norvegicus [12],Non-toxic
same,Activity,Mus musculus [13],inactive
same,Activity,Rattus norvegicus [14],Non-toxic
same,Activity,Mus musculus [15],Active
same,Activity,Rattus norvegicus [16],Active
same,Activity,Mus musculus [17],inactive
same,ED50,Mus musculus [18],7.73 mg/kg
same,Activity,Mus musculus [19],inactive
same,Activity,Mus musculus [20],Toxic
same,TD50,[21],> 500 mg/kg
same,Ratio TD50/ED50,Mus musculus [22],3.9
same,Time,Rattus norvegicus [23],0.25 h
same,Activity,Rattus norvegicus [24],Active
same,Activity,Mus musculus [25],Toxic
same,Activity,Rattus norvegicus [26],inactive
same,Activity,Mus musculus [27],Toxic
same,Activity,Rattus norvegicus [28],inactive
same,Activity,Rattus norvegicus [29],inactive
same,Activity,Mus musculus [30],Non-toxic
same,Activity,Rattus norvegicus [31],Non-toxic
same,Activity,Mus musculus [32],Non-toxic
same,Activity,Rattus norvegicus [33],Non-toxic
same,Activity,Rattus norvegicus [34],Non-toxic
same,Activity,Mus musculus [35],inactive
